SMILES strings stand for the structures. Converted amounts (≈) assume the structure as drawn.

A word on the MIC: it is the lowest concentration that inhibits growth of the organism. The IC50 is the concentration needed to halve the response being measured.

For series [1], the system named is Staphylococcus epidermidis. Put plainly: Antibacterial activity against Staphylococcus epidermidis ATCC 1457 assessed as bacterial growth inhibition measured after 18 hrs by two-fold serial microdilution method. The format is functional. The essentials:
(§1)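 Two-fold serial broth microdilution in MH II medium following modified CLSI procedures. Compounds were dissolved in DMSO and diluted in medium to at most 1% solvent, tested from 0.03125 to 512 μg/ml. Final inoculum 10^6 CFU/ml. MIC was taken as the lowest concentration with no visible growth after 18 h at 35 °C.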
Background: Dilution methods test growth across graded concentrations, often in twofold steps.

The subject of series [2] is Klebsiella pneumoniae. Briefly: Antibacterial activity against Klebsiella pneumoniae ATCC 10031 assessed as bacterial growth inhibition measured after 18 hrs by two-fold serial microdilution method. The format is functional. The essentials:
as §1

Series [3] relates to Staphylococcus epidermidis. Put plainly: Antibacterial activity against Staphylococcus epidermidis ATCC 12228 assessed as bacterial growth inhibition measured after 18 hrs by two-fold serial microdilution method. The format is functional. Put shortly: as §1
Series [4] has as its system Pseudomonas aeruginosa. Briefly: Antibacterial activity against Pseudomonas aeruginosa PAO1 assessed as bacterial growth inhibition measured after 18 hrs by two-fold serial microdilution method. The format is functional. The essentials:
as §1

The test system of series [5] is Staphylococcus epidermidis. Put plainly: Antibacterial activity against Staphylococcus epidermidis ATCC 35984/RP62A assessed as bacterial growth inhibition measured after 18 hrs by two-fold serial microdilution method. The format is functional. The essentials:
as §1

The test system of series [6] is Pseudomonas aeruginosa. Briefly: Antibacterial activity against Pseudomonas aeruginosa NCTC 6749 assessed as bacterial growth inhibition measured after 18 hrs by two-fold serial microdilution method. The format is functional. The essentials: as §1
Series [7] relates to Proteus vulgaris. Put plainly: Antibacterial activity against Proteus vulgaris NCTC 4635 assessed as bacterial growth inhibition measured after 18 hrs by two-fold serial microdilution method. The format is functional. The essentials:
as §1

For series [8], the system named is Escherichia coli. Briefly: Antibacterial activity against Escherichia coli ATCC 25922 assessed as bacterial growth inhibition measured after 18 hrs by two-fold serial microdilution method. The format is functional. Put shortly:
as §1

Series [9] concerns Staphylococcus aureus. Put plainly: Antibacterial activity against Staphylococcus aureus NCTC 4163 assessed as bacterial growth inhibition measured after 18 hrs by two-fold serial microdilution method. The format is functional. The essentials:
as §1

Series [10] deals with Mycobacterium tuberculosis. Briefly: Antitubercular activity against Mycobacterium tuberculosis Spec.192 assessed as inhibition of microbial growth by classical test tube method. The format is functional. The essentials:
(§2)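 Classical test-tube serial dilution in Youmans' modified Proskauer–Beck liquid medium with 10% bovine serum. Inoculum came from 14-day-old cultures. Compounds were given as DMSO solutions (stock 10 mg/ml), diluted geometrically in medium to 3.1–100 µg/ml, and incubated at 37 °C. MIC is the minimum concentration inhibiting growth relative to a no-compound control.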

In series [11] the test system is Staphylococcus aureus. Put plainly: Antibacterial activity against Staphylococcus aureus ATCC 6538 assessed as bacterial growth inhibition measured after 18 hrs by two-fold serial microdilution method. The format is functional. The essentials:
as §1

For series [12], the system named is Mycobacterium tuberculosis. Briefly: Antitubercular activity against Mycobacterium tuberculosis H37Rv ATCC 25618 assessed as inhibition of microbial growth by classical test tube method. The format is functional. The essentials:
as §2

The subject of series [13] is Mycolicibacterium fortuitum. Briefly: Antibacterial activity against Mycobacterium fortuitum assessed as inhibition of microbial growth incubated for 1 week by MABA method. The format is functional. The note with it: 168 h, time 1 weeks. The essentials: (§3)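 Microplate Alamar Blue assay using two-fold serial microdilution in Middlebrook 7H9 broth with 10% OADC, compounds 0.125–512 µg/ml from DMSO stocks. Inoculum came from fresh LJ culture, was adjusted to McFarland 1 and diluted 1:20. Plates were incubated 1 week at 37 °C, Alamar blue was added and plates were re-incubated 24 h. MIC was the lowest concentration preventing the blue-to-pink change. Each plate carried growth and sterile controls.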
In general terms: The colour change of resazurin is a common sign of viable cells or microbes.

Series [14] deals with HaCaT. Briefly: Cytotoxicity against human HaCaT cells assessed as reduction in cell viability at 100 uM measured after 72 hrs by MTT assay. The format is cell-based. Put shortly:
(§4)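 MTT viability assay on cells grown in DMEM with 10% heat-inactivated FBS, penicillin/streptomycin and 20 mM HEPES at 37 °C/5% CO2. Cells were seeded at 1×10^4 per well and allowed to adhere for 24 h, then the medium was refreshed. Compounds were added at 20–140 μM for 72 h at 37 °C, followed by MTT (0.5 mg/mL in serum-free medium) for 4 h. Untreated cells served as control. IC50 is the concentration giving 50% growth inhibition versus control.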
A general note: Tetrazolium assays rely on reduction of a dye to a coloured formazan, in cell work by metabolically active cells.

Series [15] has as its system V79. Put plainly: Cytotoxicity against Chinese Hamster V79 cells assessed as reduction in cell viability at 100 uM measured after 72 hrs by MTT assay. The format is cell-based, Cricetulus griseus. The note with it: v79, 72 h. The essentials: as §4
Series [16] relates to Mycobacterium xenopi. Put plainly: Antibacterial activity against Mycobacterium xenopi assessed as inhibition of microbial growth incubated for 1 week by MABA method. The format is functional. As to conditions: 168 h, time 1 weeks. The essentials: as §3
The test system of series [17] is Mycobacterium avium. Put plainly: Antimycobacterial activity against Mycobacterium avium assessed as inhibition of microbial growth incubated for 1 week by MABA method. The format is functional. As to conditions: 168 h, time 1 weeks. Put shortly: (§5)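 Microplate Alamar Blue assay in Middlebrook 7H9 broth with 10% OADC. Inoculum from fresh LJ culture was adjusted to McFarland 1 and diluted 1:20. DMSO stocks were two-fold serially diluted to final 0.125–512 µg/ml, with growth and sterile controls. Plates ran 1 week at 37 °C, then Alamar blue was added for 24 h. MIC is the lowest concentration preventing the blue-to-pink change.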

For series [18], the system named is Mycobacterium scrofulaceum. Put plainly: Potency index, ratio of isoniazid MIC to test compound MIC for antibacterial activity against Mycobacterium scrofulaceum assessed as inhibition of microbial growth incubated for 1 week by MABA method. The format is functional. The note with it: time 1 weeks.
Series [19] relates to Mycobacterium scrofulaceum. Briefly: Antibacterial activity against Mycobacterium scrofulaceum assessed as inhibition of microbial growth incubated for 1 week by MABA method. As to conditions: 168 h, time 1 weeks. The format is functional. Put shortly:
as §3

The subject of series [20] is Mycobacterium tuberculosis. Put plainly: Antitubercular activity against Mycobacterium tuberculosis Spec.192 assessed as inhibition of microbial growth incubated for 1 week by MABA method. The note with it: Mycobacterium tuberculosis, 192, 168 h; time 1 weeks. The format is functional. The essentials: as §5
Series [21] concerns HaCaT. Put plainly: Cytotoxicity against human HaCaT cells assessed as reduction in cell viability measured after 72 hrs by MTT assay. The format is cell-based. The essentials:
as §4

The test system of series [22] is V79. Put plainly: Cytotoxicity against Chinese Hamster V79 cells assessed as reduction in cell viability measured after 72 hrs by MTT assay. The format is cell-based. As to conditions: Cricetulus griseus, V79, 72 h. Put shortly:
as §4

In series [23] the test system is Mycobacterium tuberculosis. Briefly: Antitubercular activity against Mycobacterium tuberculosis H37Rv ATCC 25618 assessed as inhibition of microbial growth incubated for 1 week by MABA method. The format is functional. As to conditions: H37Rv ATCC 25618, 168 h, time 1 weeks. Put shortly: as §5
Series [24] concerns Mycobacterium intracellulare. Put plainly: Antimycobacterial activity against Mycobacterium intracellulare assessed as inhibition of microbial growth incubated for 1 week by MABA method. The format is functional. The note with it: 168 h, time 1 weeks. Put shortly:
as §3

Series [25] relates to Mycobacterium kansasii. Briefly: Antibacterial activity against Mycobacterium kansasii assessed as inhibition of microbial growth incubated for 1 week by MABA method. The note with it: 168 h, time 1 weeks. The format is functional. The essentials: as §3

On to `COc1ccc(NC(=S)Nc2cccc(Cl)c2)cc1`, for which the MIC in [1], in [2], in series [3], in series [4], in series [5] and in series [6] was above 256 µg/mL throughout. For the same compound, the MIC was above 256 µg/mL in [7]; above 256 µg/mL in series [8]; above 256 µg/mL in series [9]; 100 µg/mL in series [10]; above 256 µg/mL in [11]; 100 µg/mL in [12].
In the case of `COc1ccc(Nc2nnnn2-c2cccc(Cl)c2)cc1`, the MIC in series [13] was 512 µg/mL; in series [1], above 256 µg/mL; in series [2] it was above 256 µg/mL; in series [3], above 256 µg/mL; in series [16] it was 512 µg/mL; in series [17], 64 µg/mL. The MIC in series [4], in series [5], in series [6], in series [7], in [8] and in series [9] was above 256 µg/mL each time. The MIC is 2 µg/mL in series [19]; above 256 µg/mL in [11]; 8 µg/mL in series [20]; 8 µg/mL in series [23]; 128 µg/mL in series [24]; 512 µg/mL in series [25]. Further, the Activity entry in series [14] and in series [15] was “Non-Toxic” in each case. In addition, in series [18], the Ratio stood at 32. In addition, the IC50 came out at 103 µM in [21] and 124 µM in series [22].
For `COc1ccc(-n2nnnc2Nc2cccc(F)c2)cc1`, the MIC was 256 µg/mL in [13]; 256 µg/mL (≈ 897 µM) in [1]; above 256 µg/mL in [2]; 32 µg/mL (≈ 112 µM) in series [3]; 512 µg/mL in series [16]; 128 µg/mL in [17]. The MIC in series [4] was above 256 µg/mL; in series [5], 128 µg/mL (≈ 449 µM); in [6], above 256 µg/mL; in series [7] it was above 256 µg/mL; in [8], above 256 µg/mL; in series [9], 128 µg/mL (≈ 449 µM). The MIC in series [19] stood at 16 µg/mL; in [11] it was 64 µg/mL (≈ 224 µM); in series [20] it was 8 µg/mL; in series [23] it was 8 µg/mL; in series [24], 64 µg/mL; in series [25] it was 512 µg/mL. In addition, the Activity result in series [14] and in series [15] was “Non-Toxic” throughout. In addition, in [18], the Ratio was found to be 4. In addition, the values for the IC50 in [21] and in series [22] were 127 µM and 248 µM, respectively.
For `COc1ccc(NC(=S)Nc2ccc(Cl)cc2)cc1`, the minimum inhibitory concentration (MIC) in series [1], in series [2], in series [3], in series [4], in series [5] and in series [6] was above 256 µg/mL throughout. Further, the MIC in series [7] was above 256 µg/mL; in series [8] it was above 256 µg/mL; in series [9] it was above 256 µg/mL; in series [10], 50 µg/mL; in series [11], above 256 µg/mL; in [12] it was 50 µg/mL.
For the compound `COc1ccc(NC(=S)Nc2cccc(Br)c2)cc1`, the minimum inhibitory concentration (MIC) in series [1], in series [2], in [3], in series [4], in series [5] and in series [6] was above 256 µg/mL in each case. In addition, the minimal inhibitory concentration (MIC) in [7] was above 256 µg/mL; in [8], above 256 µg/mL; in series [9], above 256 µg/mL; in series [10], 50 µg/mL; in series [11], above 256 µg/mL; in series [12], 50 µg/mL.
Take `COc1ccc(NC(=S)Nc2ccccc2Br)cc1`: the MIC in [1], in series [2], in [3], in [4], in series [5] and in [6] was above 256 µg/mL in each case. For the same compound, the MIC in series [7] is above 256 µg/mL; in [8] it was above 256 µg/mL; in [9], above 256 µg/mL; in series [10] it was 50 µg/mL; in series [11] it was above 256 µg/mL; in series [12], 50 µg/mL.

These data come from ChEMBL document CHEMBL4680121, “Development of (4-methoxyphenyl)-1H-tetrazol-5-amine regioisomers as a new class of selective antitubercular agents” (Eur J Med Chem, 2020).
